Bioassay records (PubChem BioAssay)
This is a sample that favours compounds with a hit; in the whole collection about 4% have one here.
KCNK3 block: human KCNK3 channel inhibition, primary screen | O14649 | CHO-KCNK3 thallium flux, FluxOR fluorescence; stronger effect = lower value | B-score at 10 µM | hit rate 0.84% among 340,000;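 active = B-score under library mean minus 4 SD, starting fluorescence ratio at most library mean plus 5 SD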;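 note: more negative B-score means stronger inhibition of thallium flux through KCNK3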
KCNQ1 pot: potentiates or activates the human KCNQ1 potassium channel. B-score at 10 µM. hit rate 0.35% among 310,000. AID 2648. P51787. CHO-K1 KCNQ1, thallium flux FluxOR fluorescence; stronger effect = higher value;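 active = fluorescence ratio B-score, a plate-corrected score, at least three library SD, with initial intensity B-score within 5 SD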
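System: Stable KCNQ1 CHO-K1 line | Incubation: 90 min dye loading and 20 min compound exposure, both at room temperature | Measure: Ratio B score | Medium: Assay buffer for compound exposure, DMSO matched across wells | Compound dosing: Single-concentration screen | Probe or stimulus: K+/Tl+ depolarizing stimulus | Measured by: Kinetic FluxOR fluorescence, 10 s baseline plus 110 s post-stimulus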
PHOSPHO1 inh: inhibitors of human PHOSPHO1 phosphatase. Q8TCT1. recombinant PHOSPHO1, absorbance phosphatase assay. inhibition, % at 13.3 µM. hit rate 1.1% among 290,000; in the data active = inhibition above about 60%
Target sequence (Q8TCT1 whole entry, looked up): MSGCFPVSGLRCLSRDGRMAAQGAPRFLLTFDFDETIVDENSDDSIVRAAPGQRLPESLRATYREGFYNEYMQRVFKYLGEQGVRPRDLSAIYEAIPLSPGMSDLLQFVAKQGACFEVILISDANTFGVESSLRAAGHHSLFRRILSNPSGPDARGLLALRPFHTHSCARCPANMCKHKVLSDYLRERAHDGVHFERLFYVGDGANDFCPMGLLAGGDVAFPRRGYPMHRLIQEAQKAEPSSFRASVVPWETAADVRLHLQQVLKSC
KCNK9 inh: blocks the human KCNK9 two-pore domain potassium channel | hit rate 1.2% among 310,000 | Q9NPC2 | B-score at 10 µM | HEK293 KCNK9, FluxOR thallium flux fluorescence; stronger effect = lower value | AID 488922;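 active = ratio B-score over 3 SD below the library mean, with starting fluorescence within 5 SD of its mean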;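 note: negative B-score means less thallium flux so channel inhibition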
Target sequence (Q9NPC2 whole entry, looked up, the tested form may be a part): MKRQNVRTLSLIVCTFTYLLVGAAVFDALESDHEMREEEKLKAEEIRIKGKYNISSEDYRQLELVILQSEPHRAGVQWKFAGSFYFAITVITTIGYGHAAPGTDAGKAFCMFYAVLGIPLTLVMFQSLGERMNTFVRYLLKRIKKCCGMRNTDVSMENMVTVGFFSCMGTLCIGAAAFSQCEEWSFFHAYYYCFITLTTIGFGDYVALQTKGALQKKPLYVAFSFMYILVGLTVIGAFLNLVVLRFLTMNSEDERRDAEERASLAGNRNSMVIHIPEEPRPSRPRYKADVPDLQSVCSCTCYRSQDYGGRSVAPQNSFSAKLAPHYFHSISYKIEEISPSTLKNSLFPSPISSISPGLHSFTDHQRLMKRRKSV
hERG rescue: hERG (human) protection from proarrhythmic block. activation (rescue from dofetilide block), less the hit threshold, % at 10 µM. Q12809. hit rate 0.51% among 310,000. CHO-hERG, FluxOR thallium flux, dofetilide IC70 present;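 active = activation above the mean of controls blocked by dofetilide plus 5 SD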;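 note: thallium influx through hERG after potassium depolarization seen as dye fluorescence rise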
KCNQ1 block: human KCNQ1 channel inhibition; P51787; CHO-K1 KCNQ1, FluxOR thallium flux fluorescence; stronger effect = higher value; B-score at 10 µM; hit rate 1.3% among 310,000; AID 2642;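 active = compounds whose thallium flux B-score, printed positive for inhibition, exceeds three library SD while starting fluorescence stays within three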;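 note: channel opened by potassium depolarization with thallium stimulus after 20 min compound exposure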
Numbers stand for hits; n = inactive; x = no result given.

SMILES	KCNK3 block	KCNQ1 pot	PHOSPHO1 inh	KCNK9 inh	hERG rescue	KCNQ1 block
COc1ccc(-c2cc(-c3n[nH]c(=S)n3-c3ccccc3OC)[nH]n2)cc1	n	n	67	n	n	n
Cc1ccc(NC(=S)Nc2ccc(C(C)C)cc2)cc1S(=O)(=O)N1CCCCCC1	n	n	n	n	n	n
CCOc1ccccc1NC=C1C(=O)OC2(CCCCC2)OC1=O	n	n	n	n	5.1	n
Cc1c(C(=O)N2CCN(c3ccccc3)CC2)sc2ncnc(N3CCN(c4ccccn4)CC3)c12	n	n	n	n	n	n
O=C(CCCC(=O)OCC(Cl)=C(Cl)Cl)Nc1ccccc1	n	n	n	n	n	n
Cc1c(NC(=O)COC(=O)c2cc3c4ccccc4n(C)c3s2)c(=O)n(-c2ccccc2)n1C	n	n	62	n	n	n
CCCCCCN1C=CC(=C/C=C(\C#N)C(=O)OCC)C=C1	n	n	n	n	n	10
Cc1ccc(C)c(N2N=C(C(=O)OCc3nnc(-c4ccccc4)o3)CCC2=O)c1	n	n	x	n	n	n
COc1ccc(OC)c(-n2c(-c3ccccc3)n[nH]c2=S)c1	n	n	102	n	n	n
O=C(Nc1ccccc1Sc1ccccc1)c1ccccc1	n	n	n	-7.7	n	n
CCc1ccc(/C=C/C(=O)C2C(=O)c3ccccc3C2=O)cc1	n	28	n	n	27.6	n
CCSc1nnc(CCNS(=O)(=O)c2ccc(C(C)=O)cc2)n1C	n	n	n	n	n	n
CN(C)S(=O)(=O)c1cccc(NC(=O)C2Cc3ccccc3CN2C(=O)c2ccccc2)c1 (stereo unspecified)	n	n	n	n	n	n
CCCOc1cccc(-c2cc(C(=O)NN)c3ccccc3n2)c1	n	n	n	n	n	n
O=S(=O)(Nc1nc2ccccc2nc1Nc1ccc2c(c1)OCCO2)c1cccs1	n	n	n	n	n	12
Cc1cc(C(=O)Nc2cccc3ccccc23)c(C)o1	n	n	n	n	n	n
O=C(O)c1cc(S(=O)(=O)N(Cc2ccccc2)c2ccc(Cl)cc2)ccc1Cl	n	n	n	n	n	n
O=C(Nc1ccc2oc(Cc3ccc(Cl)cc3)nc2c1)c1cccnc1	n	n	n	n	n	n
CC(C)Oc1ccc(C(CC(=O)NCc2ccco2)c2ccccc2)cc1 (stereo unspecified)	n	n	n	-7.2	n	n
COc1ccccc1Nc1nc(N2CCOCC2)nc(N2CCOCC2)n1	n	n	n	n	n	n
N#C/C(=C\c1ccc(N2CCOCC2)o1)C(=O)NC1CCCCC1	n	n	n	n	n	9
O=C1c2cccc3c([N+](=O)[O-])ccc(c23)C(=O)N1c1ccccn1	n	n	n	-6.6	n	n
CC(/C=C/c1ccccc1)=N\NC(=O)CNC(=O)c1ccccc1Cl	n	n	n	n	n	n
COC(=O)C1=C(C(=O)OC)[C@@H]2N(Cc3ccccc3)c3ccccc3[C@@]23C[C@@H](C(=O)OC)N(C(=O)c2cccs2)C3=N1	n	n	n	-7.9	n	n
Cc1ccnc(SCc2cc(=O)c(OC(=O)c3ccc(S(=O)(=O)N4CCCC4)cc3)co2)n1	n	n	n	n	n	n
SMILES	KCNK3 block	KCNQ1 pot	PHOSPHO1 inh	KCNK9 inh	hERG rescue	KCNQ1 block
CCCCCn1ccc(=O)c2c(C(F)(F)F)nccc21	n	n	n	n	n	n
O=c1cc2c(nn1Cc1c(Cl)cccc1Cl)-c1ccccc1CC2	n	9	n	n	n	n
O=C(Cc1ccc(Cl)cc1)OCc1nnc(-c2ccccc2)o1	n	n	60	n	n	n
CCNC(=S)N=Nc1c(O)n(Cc2ccc(Cl)cc2)c2ccccc12	n	18	n	n	n	n
COc1ccc(Cl)cc1S(=O)(=O)N1CCN(C)CC1	n	n	n	n	n	n
CCCC(=O)Nc1nc2c(s1)COc1ccccc1-2	n	n	n	n	n	n
CCn1c(SCC(=O)N/N=C/C(C)=C/c2ccco2)nnc1-c1ccccc1	n	n	69.6	n	n	n
Cc1cc(C(=O)CSc2nnnn2C)c(C)n1-c1ccc2c(c1)OCCO2	n	n	n	n	n	n
O=C(CNC(=O)c1cccc(Cl)c1)NCC(c1cccs1)N1CCOCC1 (stereo unspecified)	n	x	x	x	x	x
Clc1cccc(-c2nn3c(-c4ccncc4)nnc3s2)c1	x	x	n	x	x	x
COc1cc(OC)c(NC(=O)c2cc(S(=O)(=O)N3CCOCC3)cn2C)cc1Cl	n	n	n	n	n	n
O=C(NC1CCCCC1)C1CCCN(S(=O)(=O)c2cccc3cccnc23)C1 (stereo unspecified)	n	n	n	n	n	n
Oc1ccccc1C1=NN(c2ccccc2)C(c2ccc(F)cc2)C1 (stereo unspecified)	n	n	n	n	n	n
O=C(Cc1ccc(Cl)cc1Cl)Nc1cccc(S(=O)(=O)Nc2ccccc2F)c1	n	n	74	n	n	n
Cc1cc(C)c2c(N)c(C(=O)c3cccc(Cl)c3)sc2n1	n	n	n	n	n	n
C/C(=N\Nc1ncnc2sc(C)c(C)c12)c1ccccn1	n	n	n	n	n	11
COc1ccc(CNCCC(c2ccc(OC(C)C)cc2)c2ccccc2OC)cc1 (stereo unspecified)	n	n	n	n	n	9
CCOc1ccc(C2CC(=O)n3nc(C45CC6CC(CC(C6)C4)C5)nc3S2)cc1OC (stereo unspecified)	n	n	84	n	n	n
Cc1ccc(N(C(=O)Cn2nnc(-c3cccs3)n2)C(C(=O)NC2CCCC2)c2ccncc2)cc1 (stereo unspecified)	n	n	60	n	n	n
S=c1[nH]nc(COc2ccccc2)n1C1CCCCC1	n	n	65.5	n	n	n
CC1CN(C(=O)c2cccc(S(=O)(=O)Nc3ccc(Cl)cc3)c2)CC(C)O1 (stereo unspecified)	n	n	n	n	n	n
Cc1ccc(COCCN2CCN(S(=O)(=O)c3ccc(C)cc3)CCC2=O)cc1	n	n	n	n	n	n
COCCn1c(C)cc(C(=O)CSc2nncn2-c2ccccc2)c1C	n	n	95	n	n	n
COc1ccc(CNC(=O)C2CCC(CNC(=O)[C@@H]3Cc4ccccc4CN3)CC2)cc1 (stereo partly specified)	n	n	n	n	n	n
CCN(C(=O)COC(=O)c1cc(-c2cccc3ccccc23)nc2ccccc12)C1CCS(=O)(=O)C1 (stereo unspecified)	n	n	n	-7.1	n	n
COc1ccc(OC)c(-n2c(-c3cc(-c4ccccc4)n[nH]3)n[nH]c2=S)c1	n	n	n	n	n	n
Cc1ccc(OCCCCn2cnc3ccccc32)cc1	n	n	n	n	n	n
O=C(/C=C/c1ccc([N+](=O)[O-])cc1)c1ccccc(=O)c1O	n	x	x	x	x	x
CCc1c(C)nc(SCC(=O)NNC(=O)Cc2ccc(OC)cc2)[nH]c1=O	n	n	n	n	n	n
